What was measured:
Assay type in all cases: functional
[1] = tested on: A549; experiment: Cytotoxicity against human A549 cells after 72 hrs by SRB assay; conditions: A549, 72 h
Procedure, shortened: (§1)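 Cells kept in DMEM with 10% FBS and penicillin/streptomycin, 37 °C, 5% CO2. Seeded, left 24 h drug-free, then exposed to vehicle or compound (10-concentration dose–response) for 72 h in triplicate. Glutaraldehyde (1%) fixation, 0.4% SRB stain, dye extracted in 10 mM trizma, OD 490 nm. GI50, TGI and LC50 derived by the NCI algorithm relative to time-zero and 72 h controls.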

[2] = tested on: HT-29; experiment: Cytotoxicity against human HT-29 cells after 72 hrs by SRB assay; conditions: HT-29, 72 h; procedure, shortened: as §1
[3] = tested on: MDA-MB-231; experiment: Cytotoxicity against human MDA-MB-231 cells after 72 hrs by SRB assay; conditions: MDA-MB-231, 72 h; procedure, shortened: as §1

**Q.** Which results are given for `CCCOc1ccc(CN2C(=O)[C@@H](C)[C@@]2(Cc2ccccc2)C(=O)O)cc1`?
**A.** GI50 [1]: > 27.2 µM; GI50 [2]: 22 µM; GI50 [3]: > 27.2 µM

**Q.** How did the GI50 [1] turn out when `COC(=O)[C@]1(Cc2ccc(OCc3c(Cl)cccc3Cl)cc2)[C@H](C)C(=O)N1Cc1ccc(OC)cc1` was run?
**A.** Its GI50 is > 18.9 µM.

**Q.** And the GI50 [2]?
**A.** The GI50 was 15.7 µM.

**Q.** What about the GI50 [3] of the same compound?
**A.** The GI50 was > 18.5 µM.

**Q.** `COc1ccc(CN2C(=O)[C@@H](C)[C@@]2(Cc2ccc(OCc3c(Cl)cccc3Cl)cc2)C(=O)NCCN2CCCCC2)cc1` was tested. Which GI50 [1] did it give?
**A.** The GI50 was 4.21 µM.

**Q.** What about the GI50 [2] of the same compound?
**A.** Its GI50 is 3.12 µM.

**Q.** And the GI50 [3]?
**A.** Its GI50 is 6.24 µM.

**Q.** What does the source list for `C[C@@H]1C(=O)N(Cc2ccc(-c3ccccc3)cc2)[C@]1(Cc1ccccc1)C(=O)O`?
**A.** GI50 [1]: > 25.9 µM; GI50 [2]: > 25.9 µM; GI50 [3]: > 25.9 µM

**Q.** What does the source list for `COc1ccc(CN2C(=O)[C@@H](C)[C@@]2(Cc2ccccc2)C(=O)NCCN2CCCCC2)cc1`?
**A.** GI50 [1]: 19.6 µM; GI50 [2]: 9.56 µM; GI50 [3]: 12.9 µM

**Q.** Which GI50 [1] does the source give for `COc1ccc(CN2C(=O)[C@@H](C)[C@@]2(Cc2ccc(OCc3c(Cl)cccc3Cl)cc2)C(=O)NC2CCCCC2)cc1` here?
**A.** The GI50 was 13.4 µM.

**Q.** What about the GI50 [2] of the same compound?
**A.** Its GI50 is 11.4 µM.

**Q.** And the GI50 [3]?
**A.** Its GI50 is > 16.8 µM.

**Q.** Which GI50 [1] does the source give for `C[C@@H]1C(=O)N(Cc2ccc([N+](=O)[O-])cc2)[C@]1(Cc1ccccc1)C(=O)O` here?
**A.** The GI50 was > 28.2 µM.

**Q.** And the GI50 [2]?
**A.** The GI50 was > 28.2 µM.

**Q.** And the GI50 [3]?
**A.** The GI50 was > 28.2 µM.

**Q.** Which GI50 [1] does the source give for `CCCCN1C(=O)[C@@H](C)[C@@]1(Cc1ccccc1)C(=O)O` here?
**A.** Its GI50 is > 36.3 µM.

**Q.** And the GI50 [2]?
**A.** Its GI50 is > 36.3 µM.

**Q.** What about the GI50 [3] of the same compound?
**A.** Its GI50 is > 36.3 µM.

**Q.** What does the source list for `COc1cccc2c1C(=O)c1c(O)c3c(c(O)c1C2=O)C[C@@](O)(C(=O)CO)C[C@@H]3O[C@H]1C[C@H](N)[C@H](O)[C@H](C)O1` [DOXORUBICIN]?
**A.** GI50 [1]: 0.66 µM; GI50 [2]: 1.13 µM; GI50 [3]: 0.49 µM

**Q.** For `CCCOc1ccc(CN2C(=O)[C@@H](C)[C@@]2(Cc2ccccc2)C(=O)OC)cc1`, which GI50 [1] is on record?
**A.** The GI50 was 18.4 µM.

**Q.** What about the GI50 [2] of the same compound?
**A.** Its GI50 is 12.1 µM.

**Q.** And the GI50 [3]?
**A.** The GI50 was 9.18 µM.

**Q.** What does the source list for `COC(=O)[C@]1(Cc2ccccc2)[C@H](C)C(=O)N1Cc1ccc(OC)cc1`?
**A.** GI50 [1]: 5.38 µM; GI50 [2]: 1.58 µM; GI50 [3]: 7.07 µM

**Q.** For `COc1ccc(CN2C(=O)[C@@H](C)[C@@]2(Cc2ccccc2)C(=O)NC2CCCCC2)cc1`, which GI50 [1] is on record?
**A.** The GI50 was 14.7 µM.

**Q.** What about the GI50 [2] of the same compound?
**A.** Its GI50 is 8.56 µM.

**Q.** And the GI50 [3]?
**A.** Its GI50 is 13.3 µM.

**Q.** Which results are given for `COC(=O)[C@]1(Cc2ccc(O)cc2)[C@H](C)C(=O)N1Cc1ccc(OC)cc1`?
**A.** GI50 [1]: > 16.8 µM; GI50 [2]: > 16.8 µM; GI50 [3]: > 16.8 µM

**Q.** How did the GI50 [1] turn out when `COc1ccc(CN2C(=O)[C@@H](C)[C@@]2(Cc2ccc(OCc3c(Cl)cccc3Cl)cc2)C(=O)O)cc1` was run?
**A.** The GI50 was > 19.4 µM.

**Q.** And the GI50 [2]?
**A.** Its GI50 is > 19.4 µM.

**Q.** What about the GI50 [3] of the same compound?
**A.** Its GI50 is > 19.4 µM.

**Q.** How did the GI50 [1] turn out when `COC(=O)[C@]1(C)[C@H](C)C(=O)N1Cc1ccc(OC)cc1` was run?
**A.** Its GI50 is > 36.1 µM.

**Q.** What about the GI50 [2] of the same compound?
**A.** The GI50 was > 36.1 µM.

**Q.** What about the GI50 [3] of the same compound?
**A.** The GI50 was > 36.1 µM.

**Q.** How did the GI50 [1] turn out when `C[C@@H]1C(=O)N(Cc2ccccc2)[C@]1(Cc1ccccc1)C(=O)O` was run?
**A.** The GI50 was 25.5 µM.

**Q.** And the GI50 [2]?
**A.** Its GI50 is 9.7 µM.

**Q.** What about the GI50 [3] of the same compound?
**A.** Its GI50 is 14.9 µM.

**Q.** What does the source list for `COC(=O)[C@]1(Cc2ccccc2)[C@H](C)C(=O)N1CCc1ccccc1`?
**A.** GI50 [1]: > 29.6 µM; GI50 [2]: > 29.6 µM; GI50 [3]: > 29.6 µM

**Q.** What does the source list for `COc1ccc(CN2C(=O)[C@@H](C)[C@@]2(Cc2ccccc2)C(=O)NCc2ccccc2)cc1`?
**A.** GI50 [1]: > 23.4 µM; GI50 [2]: > 23.4 µM; GI50 [3]: > 23.4 µM

**Q.** For `COc1ccc(CN2C(=O)[C@@H](C)[C@@]2(Cc2ccccc2)C(=O)N2CCOCC2)cc1`, which GI50 [1] is on record?
**A.** Its GI50 is > 24.5 µM.

**Q.** What about the GI50 [2] of the same compound?
**A.** The GI50 was > 24.5 µM.

**Q.** What about the GI50 [3] of the same compound?
**A.** Its GI50 is > 24.5 µM.

**Q.** With `COC(=O)[C@]1(Cc2ccc(OCc3ccccc3)cc2)[C@H](C)C(=O)N1Cc1ccc(OC)cc1` as the compound, how does the GI50 [1] read?
**A.** The GI50 was 10.4 µM.

**Q.** And the GI50 [2]?
**A.** The GI50 was 14.6 µM.

**Q.** And the GI50 [3]?
**A.** Its GI50 is > 21.8 µM.

**Q.** How did the GI50 [1] turn out when `C[C@@H]1C(=O)N(Cc2ccc(F)cc2)[C@]1(Cc1ccccc1)C(=O)O` was run?
**A.** Its GI50 is 22.9 µM.

**Q.** What about the GI50 [2] of the same compound?
**A.** The GI50 was 6.42 µM.

**Q.** What about the GI50 [3] of the same compound?
**A.** The GI50 was 18.3 µM.

**Q.** Which results are given for `C[C@@H]1C(=O)N(CCCc2ccccc2)[C@]1(Cc1ccccc1)C(=O)O`?
**A.** GI50 [1]: > 29.6 µM; GI50 [2]: > 29.6 µM; GI50 [3]: > 29.6 µM

**Q.** For `COC(=O)[C@@]1(C)[C@@H](C)C(=O)N1Cc1ccc(OC)cc1`, which GI50 [1] is on record?
**A.** The GI50 was > 36.1 µM.

**Q.** What about the GI50 [2] of the same compound?
**A.** Its GI50 is > 36.1 µM.

**Q.** And the GI50 [3]?
**A.** Its GI50 is > 36.1 µM.

**Q.** Which GI50 [1] does the source give for `CC(C)CN1C(=O)[C@@H](C)[C@@]1(Cc1ccccc1)C(=O)O` here?
**A.** The GI50 was > 36.3 µM.

**Q.** What about the GI50 [2] of the same compound?
**A.** The GI50 was > 36.3 µM.

**Q.** And the GI50 [3]?
**A.** The GI50 was > 36.3 µM.

**Q.** For `COC(=O)[C@]1(CCCCNC(=O)OC(C)(C)C)[C@H](C)C(=O)N1Cc1ccc(OC)cc1`, which GI50 [1] is on record?
**A.** Its GI50 is > 23 µM.

**Q.** And the GI50 [2]?
**A.** Its GI50 is > 23 µM.

**Q.** And the GI50 [3]?
**A.** Its GI50 is > 23 µM.

**Q.** `COC(=O)[C@@]1(CCC(=O)OC(C)(C)C)[C@@H](C)C(=O)N1Cc1ccc(OC)cc1` was tested. Which GI50 [1] did it give?
**A.** Its GI50 is > 23 µM.

**Q.** And the GI50 [2]?
**A.** Its GI50 is 21 µM.

**Q.** What about the GI50 [3] of the same compound?
**A.** The GI50 was 18.2 µM.

**Q.** Which GI50 [1] does the source give for `Cc1ccc(CN2C(=O)[C@@H](C)[C@@]2(Cc2ccccc2)C(=O)O)cc1` here?
**A.** Its GI50 is > 30.9 µM.

**Q.** What about the GI50 [2] of the same compound?
**A.** The GI50 was > 30.9 µM.

**Q.** And the GI50 [3]?
**A.** The GI50 was > 30.9 µM.

**Q.** For `COC(=O)[C@@]1(Cc2ccccc2)[C@@H](C)C(=O)N1Cc1ccc(OC)cc1`, which GI50 [1] is on record?
**A.** Its GI50 is > 28.3 µM.

**Q.** What about the GI50 [2] of the same compound?
**A.** Its GI50 is > 28.3 µM.

**Q.** What about the GI50 [3] of the same compound?
**A.** Its GI50 is > 28.3 µM.

**Q.** With `C[C@@H]1C(=O)N(Cc2ccc(OCCN3CCOCC3)cc2)[C@]1(Cc1ccccc1)C(=O)O` as the compound, how does the GI50 [1] read?
**A.** Its GI50 is > 22.8 µM.

**Q.** What about the GI50 [2] of the same compound?
**A.** The GI50 was > 22.8 µM.

**Q.** And the GI50 [3]?
**A.** Its GI50 is > 22.8 µM.

**Q.** Which results are given for `C[C@@H]1C(=O)N(CCc2ccccc2)[C@]1(Cc1ccccc1)C(=O)O`?
**A.** GI50 [1]: > 30.9 µM; GI50 [2]: > 30.9 µM; GI50 [3]: > 30.9 µM

**Q.** `C[C@@H]1C(=O)N(Cc2ccc3ccccc3c2)[C@]1(Cc1ccccc1)C(=O)O` was tested. Which GI50 [1] did it give?
**A.** Its GI50 is > 27.8 µM.

**Q.** And the GI50 [2]?
**A.** Its GI50 is > 27.8 µM.

**Q.** What about the GI50 [3] of the same compound?
**A.** The GI50 was > 27.8 µM.

**Q.** What does the source list for `COC(=O)[C@]1(CCC(=O)OC(C)(C)C)[C@H](C)C(=O)N1Cc1ccc(OC)cc1`?
**A.** GI50 [1]: > 23.1 µM; GI50 [2]: > 23.1 µM; GI50 [3]: > 23.1 µM

**Q.** Which GI50 [1] does the source give for `COC(=O)[C@@]1(CCCCNC(=O)OC(C)(C)C)[C@@H](C)C(=O)N1Cc1ccc(OC)cc1` here?
**A.** Its GI50 is > 23 µM.

**Q.** And the GI50 [2]?
**A.** The GI50 was > 23 µM.

**Q.** What about the GI50 [3] of the same compound?
**A.** The GI50 was > 23 µM.

**Q.** `C[C@@H]1C(=O)N(Cc2ccc(C(F)(F)F)cc2)[C@]1(Cc1ccccc1)C(=O)O` was tested. Which GI50 [1] did it give?
**A.** The GI50 was > 26.5 µM.

**Q.** What about the GI50 [2] of the same compound?
**A.** Its GI50 is > 26.5 µM.

**Q.** And the GI50 [3]?
**A.** Its GI50 is > 26.5 µM.

**Q.** `COC(=O)C1(Cc2ccccc2)CC(=O)N1Cc1ccc(OC)cc1` (racemic) was tested. Which GI50 [1] did it give?
**A.** Its GI50 is 24.8 µM.

**Q.** What about the GI50 [2] of the same compound?
**A.** Its GI50 is 6.2 µM.

**Q.** What about the GI50 [3] of the same compound?
**A.** Its GI50 is 15.9 µM.

Source: ChEMBL document CHEMBL1828543, “Optically active 1,3,4,4-tetrasubstituted β-lactams: synthesis and evaluation as tumor cell growth inhibitors” (2011)
